Measured values as given in ChEMBL document CHEMBL1153405, “Complementary three-dimensional quantitative structure-activity relationship modeling of binding affinity and functional potency: a study on alpha4beta2 nicotinic ligands” (J Med Chem, 2009).

How the values were obtained:
[1] = molecular target: T1, Neuronal acetylcholine receptor; alpha4/beta2 (Homo sapiens, UniProt P17787+P43681); assay: Displacement of [3H]cytisine from human alpha4beta2 nAChR expressed in HEK293 cells; type: cell-based
[2] = molecular target: T1, Neuronal acetylcholine receptor; alpha4/beta2; assay: Agonist activity at human alpha4beta2 nAChR expressed in HEK293 cells assessed as intracellular calcium level by FLIPR assay; type: functional, cell-based
How it was run: (§1)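 HEK-293 cells stably expressing human α4β2 (subunits cloned from IMR32) were grown in DMEM with 10% FBS at 37 °C and 5% CO2. They were plated on poly-D-lysine for 24 h, then loaded with 2 µM fluo-4/AM for 1.5 h at room temperature. Cells were washed into NMDG Ringer (10 mM CaCl2, pH 7.4) and read by FLIPR at 100 pM–100 µM. Background-subtracted responses were normalized to 100 µM (-)-nicotine, giving pEC50 and maximal efficacy; n = 4-8.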

[3] = molecular target: T1, Neuronal acetylcholine receptor; alpha4/beta2; assay: Intrinsic activity at human alpha4beta2 nAChR expressed in HEK293 cells assessed as intracellular calcium level by FLIPR assay relative to (-)nicotine; type: cell-based; how it was run: as §1

T1 sequence (P17787 whole entry): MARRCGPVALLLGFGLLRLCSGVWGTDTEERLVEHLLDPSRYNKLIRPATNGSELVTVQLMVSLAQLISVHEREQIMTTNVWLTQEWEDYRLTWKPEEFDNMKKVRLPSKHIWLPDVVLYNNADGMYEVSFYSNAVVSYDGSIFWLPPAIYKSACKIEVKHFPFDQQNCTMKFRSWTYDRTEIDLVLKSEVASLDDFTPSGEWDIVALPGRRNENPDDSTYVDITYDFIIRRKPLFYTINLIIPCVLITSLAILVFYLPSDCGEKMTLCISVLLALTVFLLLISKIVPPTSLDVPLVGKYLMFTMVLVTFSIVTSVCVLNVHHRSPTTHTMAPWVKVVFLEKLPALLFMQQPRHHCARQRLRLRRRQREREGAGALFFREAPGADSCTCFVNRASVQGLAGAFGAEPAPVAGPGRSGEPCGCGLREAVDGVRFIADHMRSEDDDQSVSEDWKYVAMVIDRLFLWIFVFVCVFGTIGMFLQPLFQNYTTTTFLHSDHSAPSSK
T1 sequence (P43681 whole entry): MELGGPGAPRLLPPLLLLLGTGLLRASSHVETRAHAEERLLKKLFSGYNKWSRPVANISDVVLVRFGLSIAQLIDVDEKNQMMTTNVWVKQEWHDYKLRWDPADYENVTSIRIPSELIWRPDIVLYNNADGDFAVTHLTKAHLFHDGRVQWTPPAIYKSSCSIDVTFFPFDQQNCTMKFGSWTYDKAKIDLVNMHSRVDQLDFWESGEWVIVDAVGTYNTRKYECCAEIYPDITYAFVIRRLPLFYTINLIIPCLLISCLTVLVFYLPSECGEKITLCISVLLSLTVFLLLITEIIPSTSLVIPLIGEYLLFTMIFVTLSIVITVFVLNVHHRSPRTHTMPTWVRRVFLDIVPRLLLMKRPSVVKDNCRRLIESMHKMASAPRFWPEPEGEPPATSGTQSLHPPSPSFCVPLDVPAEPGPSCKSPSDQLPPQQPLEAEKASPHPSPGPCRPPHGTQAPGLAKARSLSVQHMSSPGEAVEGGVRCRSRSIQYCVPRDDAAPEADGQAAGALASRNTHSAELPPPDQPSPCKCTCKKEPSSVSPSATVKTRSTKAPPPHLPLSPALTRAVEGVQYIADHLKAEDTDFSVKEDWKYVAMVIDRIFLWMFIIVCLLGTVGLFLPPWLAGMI

SMILES	IC50 [1] [nM]	EC50 [2] [nM]	Efficacy [3] [%]
C=COc1cncc(N2CCCNCC2)c1	5.01	1100	61
Clc1cncc(N2CCCNCCC2)c1	2	170	103
Oc1cc(N2CCCNCC2)cnc1I	21.9	479	104
COCCOc1cncc(N2CCCNCC2)c1	2.4	8710	42
Clc1cc(N2CCCNCC2)cnc1Br	1.41	15.1	102
NC(=O)c1cncc(N2CCCNCC2)c1	20	12900	56
Brc1ccc(N2CCCNCCC2)cn1	0.447	1.29	139
CCSc1ccc(N2CCCNCC2)cn1	170	4470	53
C/C=C\Oc1cncc(N2CCCNCC2)c1	1.29	2090	45
c1cncc(N2CCCNCC2)c1	–	229	94
c1cncc(OC2CCNC2)c1 (stereo not drawn)	100	28800	54
Clc1cncc(OC2CCCNC2)c1 (stereo not drawn)	240	1410	15
COc1cncc(C2=CC3CCCC(C2)N3)c1 (stereo not drawn)	3.02	4370	13
Clc1ncc(N2CCCNCC2)cc1Br	1.41	57.5	85
C=COc1cc(N2CCCNCC2)cnc1Br	0.646	110	80
COc1cncc(N2CCCNCCC2)c1	1	120	89
Oc1cncc(N2CCCNCC2)c1	2.4	141	120
c1cncc(OC[C@@H]2CCN2)c1	1.51	–	–

SMILES	IC50 [1] [nM]	EC50 [2] [nM]	Efficacy [3] [%]
COc1cc(N2CCNCC2)cnc1Br	–	17000	68
c1ccc2ncc(N3CCCNCC3)cc2c1	6.61	3630	33
Brc1cncc(N2CCCNCCC2)c1	2.82	182	73
Brc1ccc(N2CCCNCC2)cn1	1	64.6	88
c1cncc(OC2CCCNC2)c1 (stereo not drawn)	191	32400	22
C1=C(c2cccnc2)CC2CCCC1N2 (stereo not drawn)	4.47	1200	34
C1=C(c2cccnc2)CC2CCC1N2 (stereo not drawn)	6.76	1000	66
c1cncc(N2CCCNCCC2)c1	0.891	36.3	78
C=COc1cc(N2CCCNCCC2)cnc1Br	0.38	240	90
Clc1ncc(N2CCNCC2)cc1Br	229	7940	98
Clc1cncc(N2CCNCC2)c1	–	22900	41
Brc1ccc(N2CCNCC2)cn1	182	2510	129
COc1ccc(N2CCCNCC2)cn1	170	11000	88
C=COc1cncc(N2CCNCC2)c1	191	7590	18
COc1cncc(N2CCCNCC2)c1	1.91	1410	66
COc1cc(N2CCCNCC2)cnc1Cl	0.676	91.2	116
CCOc1cc(N2CCCNCC2)cnc1Br	0.871	257	78
Cc1ncc(N2CCNCC2)cc1Cl	525	26900	74
